Source: ChEMBL document CHEMBL4270630

Tests used:
[1] = test system: Influenza A virus; test: Antiviral activity against Influenza A virus A/PR/8/34(H1N1) infected in MDCK cells assessed as reduction in virus-induced cytopathic effect after 3 days by microscopic method; format: functional, organism-based, A/Puerto Rico/8/1934(H1N1); conditions: Influenza A virus, A/Puerto Rico/8/1934(H1N1), MDCK, 72 h
Outline: (§1)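 Semi-confluent MDCK cells were infected at an MOI of 0.0004 PFU/cell in Ultra-MDCK infection medium with 2 μg/mL TPCK-trypsin, together with compounds. After 3 days at 35 °C, CPE was scored by microscopy and confirmed by MTS formazan viability. EC50 is the concentration giving 50% inhibition of virus-induced CPE. Values are means of two to five independent tests.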

[2] = test system: Influenza A virus; test: Antiviral activity against Influenza A virus A/PR/8/34(H1N1) infected in MDCK cells after 3 days by MTS assay; format: functional, organism-based, A/Puerto Rico/8/1934(H1N1); conditions: Influenza A virus, A/Puerto Rico/8/1934(H1N1), MDCK, 72 h; outline: as §1
[3] = test system: Influenza A virus; test: Antiviral activity against Influenza A virus A/Virginia/ATCC3/2009(H1N1pdm) infected in MDCK cells assessed as reduction in virus-induced cytopathic effect after 3 days by microscopic method; format: functional, organism-based, Influenza A virus (A/Virginia/03/2009(H1N1)); conditions: 72 h; outline: as §1
[4] = test system: Influenza A virus; test: Antiviral activity against Influenza A virus A/Virginia/ATCC3/2009(H1N1pdm) infected in MDCK cells after 3 days by MTS assay; format: functional, organism-based, Influenza A virus (A/Virginia/03/2009(H1N1)); conditions: 72 h; outline: as §1
[5] = test system: H3N2 subtype; test: Antiviral activity against Influenza A virus A/HK/7/87(H3N2) infected in MDCK cells assessed as reduction in virus-induced cytopathic effect after 3 days by microscopic method; format: functional, organism-based; conditions: A/Hong Kong/7/1987(H3N2), 72 h; outline: as §1
[6] = test system: H3N2 subtype; test: Antiviral activity against Influenza A virus A/HK/7/87(H3N2) infected in MDCK cells after 3 days by MTS assay; format: functional, organism-based; conditions: A/Hong Kong/7/1987(H3N2), 72 h; outline: as §1
[7] = test system: Influenza B virus; test: Antiviral activity against Influenza B virus B/Ned/537/05 infected in MDCK cells assessed as reduction in virus-induced cytopathic effect after 3 days by microscopic method; format: functional, organism-based; conditions: B/Ned/537/05, MDCK, 72 h
Outline: (§2)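 Semi-confluent MDCK cells were infected at an MOI of 0.0004 PFU/cell in Ultra-MDCK infection medium with 2 μg/mL TPCK-trypsin, together with compounds. After 3 days at 35 °C, CPE was scored by microscopy and confirmed by MTS formazan viability. Values are means of two to five independent tests.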

[8] = test system: Influenza B virus; test: Antiviral activity against Influenza B virus B/Ned/537/05 infected in MDCK cells after 3 days by MTS assay; format: functional, organism-based; conditions: B/Ned/537/05, MDCK, 72 h; outline: as §2
[9] = test system: MDCK; test: (§3) Cytotoxicity against MDCK cells assessed as reduction in cell viability after 3 days by MTS assay; format: cell-based, Canis lupus familiaris; conditions: dog, mdck, 72 h
[10] = Cytotoxicity against MDCK cells assessed as alteration in cell morphology after 3 days by microscopic method; format: cell-based, Canis lupus familiaris; conditions: dog
Outline: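 Mock-infected MDCK cells were treated with compounds in parallel with the antiviral assay, 3 days at 35 °C. MCC is the concentration causing minimal change in cell morphology by microscopy. CC50 is the 50% cytotoxic concentration by MTS formazan viability assay.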

[11] = test system: Human coronavirus 229E; test: Antiviral activity against Human coronavirus 229E infected in HEL299 cells assessed as reduction in virus induced cytopathic effect after 5 days by microscopic method; format: functional, organism-based; conditions: HEL 299, 120 h
Outline: (§4)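 Confluent HEL 299 cells in medium with 2% FCS were exposed to HCoV-229E (100 CCID50/well) together with compounds and held for 5 days at 35 °C. EC50 (CPE reduction) and MCC (minimal morphology change) were determined by microscopy. SI is MCC/EC50.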

[12] = Cytotoxicity against HEL299 cells assessed as changes in cell morphology after 5 days by microscopic method; format: cell-based, HEL 299; conditions: human; outline: as §4
[13] = test system: Human coronavirus 229E; test: Antiviral activity against Human coronavirus 229E infected in human A549 cells assessed as reduction in virus RNA level after 3 days by qRT-PCR method; format: functional; conditions: A549, 72 h
Outline: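 Confluent A549 cells were infected with HCoV-229E in 2% FCS medium with compounds present. The inoculum was removed at 1 h and compounds were kept on at 35 °C. Supernatants were harvested at day 3, lysed at 75 °C for 10 min, and viral genome copies counted by one-step qRT-PCR.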

[14] = Cytotoxicity against human A549 cells assessed as changes in cell morphology after 3 days by microscopic method; format: cell-based
Outline: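 Mock-infected A549 cells were incubated with compounds for 3 days. MCC is the concentration causing minimal change in cell morphology by microscopy.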

[15] = Selectivity index, ratio of MCC for HEL299 cells to EC50 for Human coronavirus 229E infected in HEL299 cells; format: toxicity, cell-based; conditions: read-out: Selectivity Index; outline: as §4
[16] = Selectivity index, ratio of MCC for MDCK cells to EC50 for Influenza A virus A/PR/8/34(H1N1) infected in MDCK cells assessed as reduction in virus-induced cytopathic effect by microscopic method; format: toxicity, cell-based; conditions: dog, read-out: Selectivity Index
Outline: (§5)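 Selectivity index is MCC divided by EC50. MCC comes from microscopy of mock-infected MDCK cells. EC50 comes from microscopic scoring of virus-induced CPE in MDCK cells infected at an MOI of 0.0004 PFU/cell with TPCK-trypsin. Both readings were taken after 3 days at 35 °C.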

[17] = Selectivity index, ratio of MCC for MDCK cells to EC50 for Influenza A virus A/Virginia/ATCC3/2009(H1N1pdm) infected in MDCK cells assessed as reduction in virus-induced cytopathic effect by microscopic method; format: toxicity, cell-based; conditions: dog, read-out: Selectivity Index; outline: as §5
[18] = Selectivity index, ratio of MCC for MDCK cells to EC50 for Influenza A virus A/HK/7/87(H3N2) infected in MDCK cells assessed as reduction in virus-induced cytopathic effect by microscopic method; format: toxicity, cell-based; conditions: dog, read-out: Selectivity Index; outline: as §5
[19] = Selectivity index, ratio of MCC for MDCK cells to EC50 for Influenza B virus B/Ned/537/05 infected in MDCK cells assessed as reduction in virus-induced cytopathic effect by microscopic method; format: toxicity, cell-based; conditions: dog, read-out: Selectivity Index; outline: as §5
[20] = Selectivity index, ratio of MCC for MDCK cells to EC50 for Influenza B virus B/HK/05/72 infected in MDCK cells assessed as reduction in virus-induced cytopathic effect by microscopic method; format: toxicity, cell-based; conditions: dog, read-out: Selectivity Index; outline: as §5
[21] = test system: Influenza B virus; test: Antiviral activity against Influenza B virus B/HK/05/72 infected in MDCK cells assessed as reduction in virus-induced cytopathic effect after 3 days by microscopic method; format: functional, organism-based; conditions: B/Hong Kong/05/1972, MDCK, 72 h; outline: as §1
[22] = test system: Influenza B virus; test: Antiviral activity against Influenza B virus B/HK/05/72 infected in MDCK cells after 3 days by MTS assay; format: functional, organism-based; conditions: B/Hong Kong/05/1972, MDCK, 72 h; outline: as §1
[23] = as §3; format: cell-based, Canis lupus familiaris; conditions: dog, MDCK cells
[24] = test system: Influenza A virus; test: Antiviral activity against Influenza A virus A/PR/8/34(H1N1) GFP-fused pseudotyped lentiviral particle expressing H1-HA/N1-NA infected in MDCK cells assessed as inhibition of pseudoparticle entry at 2 uM after 3 days by flow cytometry relative to control; format: functional; conditions: A/Puerto Rico/8/1934(H1N1), 72 h
Outline: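 MDCK cells were seeded at 7500/well and one day later were exposed to compounds plus GFP lentiviral pseudoparticles bearing A/PR/8/34 H1-HA and N1-NA, with HA0 activated by trypsin. After 3 days the cells were trypsinized, fixed in paraformaldehyde and analysed for GFP by flow cytometry. Entry inhibition was taken as the reduction in GFP signal. Data are the mean ± SEM of four independent experiments.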

SMILES | EC50 [1] [µM] | EC50 [2] [µM] | EC50 [3] [µM] | EC50 [4] [µM] | EC50 [5] [µM] | EC50 [6] [µM] | EC50 [7] [µM] | EC50 [8] [µM] | CC50 [9] [µM] | MCC at 72 h [10] [µM] | EC50 [11] [µM] | MCC at 120 h [12] [µM] | EC90 [13] [µM] | EC99 [13] [µM] | MCC at 72 h [14] [µM] | selectivity ratio [15] | further results
CCCCCCCCCCCCS(=O)(=O)N[C@H]1C(=O)N[C@@H]2Cc3ccc(c(Cl)c3)Oc3cc4cc(c3O)Oc3ccc(cc3Cl)[C@@H](O[C@@H]3O[C@H](CO)[C@@H](O)[C@H](O)[C@H]3NC(C)=O)[C@H]3NC(=O)[C@H](NC(O)[C@@H]4NC(=O)[C@@H](NC2=O)c2cc(O)cc(c2)Oc2cc1ccc2O)c1ccc(O)c(c1)-c1c(O)cc(O)cc1[C@H](C(=O)O)NC3=O (stereo partly specified) | 0.4 | 0.8 | > 100 | 1.6 | < 0.8 | < 0.8 | < 0.8 | < 0.8 | 4.5 | 4 | 1.8 | 20 | 2.8 | 4.7 | 50 | 13 | –
CCCCCCS(=O)(=O)N[C@H]1C(=O)N[C@@H]2Cc3ccc(c(Cl)c3)Oc3cc4cc(c3O)Oc3ccc(cc3Cl)[C@@H](O[C@@H]3O[C@H](CO)[C@@H](O)[C@H](O)[C@H]3NC(C)=O)[C@H]3NC(=O)[C@H](NC(O)[C@@H]4NC(=O)[C@@H](NC2=O)c2cc(O)cc(c2)Oc2cc1ccc2O)c1ccc(O)c(c1)-c1c(O)cc(O)cc1[C@H](C(=O)O)NC3=O (stereo partly specified) | 8.6 | 9.6 | 8.9 | 9.1 | 8.3 | 8.9 | 8.9 | 10.3 | 54 | 100 | 1.5 | 20 | – | – | – | 11 | –
CCCCSC1=C(SCCCC)C(=O)N(CCOCCOCCOCCOCc2cn(C3C(=O)N[C@@H]4Cc5ccc(c(Cl)c5)Oc5cc6cc(c5O)Oc5ccc(cc5Cl)[C@@H](O[C@@H]5O[C@H](CO)[C@@H](O)[C@H](O)[C@H]5NC(C)=O)[C@H]5NC(=O)[C@H](NC(O)[C@@H]6NC(=O)[C@@H](NC4=O)c4cc(O)cc(c4)Oc4cc3ccc4O)c3ccc(O)c(c3)-c3c(O)cc(O)cc3[C@H](C(=O)O)NC5=O)nn2)C1=O (stereo partly specified) | 4.8 | 5.8 | 9.5 | 8.6 | 5.3 | 6 | 5.5 | 4.9 | > 100 | 100 | 8.9 | ≥ 100 | 8.6 | 29 | > 50 | – | selectivity ratio [16]: 16; selectivity ratio [17]: 16; selectivity ratio [18]: 16; selectivity ratio [19]: 16; selectivity ratio [20]: 16
CC(=O)N[C@H]1[C@H](O[C@@H]2c3ccc(c(Cl)c3)Oc3cc4cc(c3O)Oc3ccc(cc3Cl)C[C@H]3NC(=O)[C@H](NS(=O)(=O)c5ccc(C)cc5)c5ccc(O)c(c5)Oc5cc(O)cc(c5)[C@H](NC3=O)C(=O)N[C@H]4C(O)N[C@H]3C(=O)N[C@H]2C(=O)N[C@@H](C(=O)O)c2cc(O)cc(O)c2-c2cc3ccc2O)O[C@H](CO)[C@@H](O)[C@@H]1O (stereo partly specified) | 9 | 11 | 30 | 32 | 41 | 19 | 11 | 12 | > 100 | 100 | 5.2 | ≥ 100 | 4.9 | 10 | > 50 | 19 | –
CCCCCCCCO[C@@H]1[C@@H](OCCCCCCCC)[C@@H](OC)O[C@H](COCCOCCOCCOCCOCc2cn([C@H]3C(=O)N[C@@H]4Cc5ccc(c(Cl)c5)Oc5cc6cc(c5O)Oc5ccc(cc5Cl)[C@@H](O[C@@H]5O[C@H](CO)[C@@H](O)[C@H](O)[C@H]5NC(C)=O)[C@H]5NC(=O)[C@H](NC(O)[C@@H]6NC(=O)[C@@H](NC4=O)c4cc(O)cc(c4)Oc4cc3ccc4O)c3ccc(O)c(c3)-c3c(O)cc(O)cc3[C@H](C(=O)O)NC5=O)nn2)[C@H]1OCc1ccc(OC)cc1 (stereo partly specified) | 0.8 | 1.2 | 1.4 | < 0.8 | 1.8 | 1.2 | – | – | – | 20 | – | – | – | – | – | – | EC50 [21]: > 100 µM; EC50 [22]: > 100 µM; CC50 at 72 h [23]: 11 µM; inhibition at 2 µM [24]: 54%
